Screens from PubChem.
NF-kB expr up: NF-kB expression increase, human neuronal cells | NF-kB reporter expression; active compounds read high | fold change at 12.5 µM | actives 1.6% (n = 190,000) | AID 1239; in the data active = fold change above about 3.3
STAT3 inh: reduces IL-6 driven STAT3 reporter signal; U3A cells, IL-6 STAT3-luciferase reporter, luminescence; host cell line lacks STAT1; actives 0.89% (n = 190,000); inhibition, % at 5.5 µM;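 active = inhibition above the mean inhibition across all screened compounds plus 3 SD, cut at about 44% in these data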;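 also: 0% = DMSO only wells and 100% = 100 µM nifuroxazide control wells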
STAT1 blocker: inhibitors of IFN-gamma induced STAT1 signaling. NIH 3T3 STAT1-luciferase reporter, luminescence. actives 0.35% (n = 200,000). AID 920. inhibition, % at 5.5 µM;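 active = inhibition above a set limit, the mean inhibition across all tested compounds plus 3 SD, cut at about 34% in these data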;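 also: 0% = IFN-gamma with DMSO and 100% = IFN-gamma with 300 µM nifuroxazide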
APP 5'UTR act: APP 5'UTR luciferase reporter activation; SH-SY5Y APP 5'UTR luciferase reporter, luminescence; zero percent = DMSO vehicle wells; activation, % at 2 µM; actives 1% (n = 190,000);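 active = activation above a set limit, based on mean plus 3 SD of controls, cut at about 140% in these data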
STAT3 act: increases IL-6 driven STAT3 reporter signal | AID 871 | actives 0.91% (n = 190,000) | U3A cells, IL-6 STAT3-luciferase reporter, luminescence; 100% = signal with IL-6 EC80 alone | activation (% of control), % at 5.6 µM;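 active = activation above the screen-wide mean of compound activation plus 3 SD, cut at about 130% in these data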;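 also: 0% = background luminescence of wells with medium and substrate only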
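Material: human U3A cells carrying STAT3-luciferase construct. Measured by: reporter luminescence signal. Timing: compound 1 h, then IL-6 6 h at 37 °C.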
STAT1 act: STAT1 signaling activation; NIH 3T3 STAT1-luciferase reporter, IFN-gamma, luminescence; 100% = IFN-gamma alone, no compound; activation (% of control), % at 5.5 µM; actives 2.6% (n = 200,000); AID 932;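 active = activation above the screen-wide mean activation plus 3 SD, cut at about 130% in these data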;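 also: raw ratio to IFN-gamma control signal so 100% means no change and 0% no light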
* hit, by the source's call. An excerpt weighted towards active compounds, which were near 4.9% of everything screened.

What do the screens show for `COc1cc(NC(=O)c2cc(CC(C)C)on2)c(OC)cc1Cl`?
NF-kB expr up: 0.99; STAT3 inh: -43.4; STAT1 blocker: -4.3; APP 5'UTR act: -11.8; STAT3 act: 135.6*; STAT1 act: 104.9

Results for Cn1c(NC(=S)Nc2ccccc2)nc2ccccc21 ?
NF-kB expr up: 1.12; STAT3 inh: 21.2; STAT1 blocker: -47.3; APP 5'UTR act: 160.3*; STAT3 act: 82.5; STAT1 act: 141.5*

Results for CC1(C)O[C@@H]2C[C@H]3[C@@H]4C[C@H](F)C5=CC(=O)CC[C@]5(C)[C@H]4[C@@H](O)C[C@]3(C)[C@]2(C(=O)CO)O1 ?
NF-kB expr up: 0.43; STAT3 inh: 16.3; STAT1 blocker: -38.8; APP 5'UTR act: 79.3; STAT3 act: 87.7; STAT1 act: 135.3*

How did CCN(CC(=O)NC1CCS(=O)(=O)C1)S(=O)(=O)c1ccc(C)c(C)c1 (configuration not stated) do in these assays?
NF-kB expr up: 1.09; STAT3 inh: 7.2; STAT1 blocker: 7.9; APP 5'UTR act: -3.1; STAT3 act: 92.3; STAT1 act: 93.0

What do the screens show for `COC(=O)CSc1nc2cc(C)cc(C)c2cc1C#N`?
NF-kB expr up: 2.39; STAT3 inh: 17.1; STAT1 blocker: -0.1; APP 5'UTR act: 8.9; STAT3 act: 88.4; STAT1 act: 100.1

What do the screens show for `O=C(O)c1cc([N+](=O)[O-])c(NCCC2=CCCCC2)c([N+](=O)[O-])c1`?
NF-kB expr up: 1.28; STAT3 inh: -1.2; STAT1 blocker: -10.1; APP 5'UTR act: 3.0; STAT3 act: 107.8; STAT1 act: 109.1

What do the screens show for `CCOc1ccc(C(=O)CSCC(=O)O)cc1`?
NF-kB expr up: 1.01; STAT3 inh: 5.0; STAT1 blocker: -7.2; APP 5'UTR act: 33.2; STAT3 act: 105.3; STAT1 act: 104.9

What do the screens show for `COc1ccc(Oc2ccc3c(C(F)(F)F)cc(C(F)(F)F)nc3n2)cc1`?
NF-kB expr up: 1.11; STAT3 inh: 7.0; STAT1 blocker: 0.5; APP 5'UTR act: 4.6; STAT3 act: 99.2; STAT1 act: 99.5

Results for COc1ccc(-c2csc3nc(-c4ccccc4OC)oc(=O)c23)cc1 ?
NF-kB expr up: 0.79; STAT3 inh: 35.3; STAT1 blocker: 12.4; APP 5'UTR act: 16.4; STAT3 act: 75.5; STAT1 act: 87.4

What do the screens show for `O=C(Nc1nc2c(ccc3ccccc32)s1)c1cc([N+](=O)[O-])ccc1N1CCOCC1`?
NF-kB expr up: 1.25; STAT3 inh: -30.8; STAT1 blocker: -35.2; APP 5'UTR act: 20.1; STAT3 act: 133.3*; STAT1 act: 131.1*

Results for C/C(=N/NC(=O)c1ccoc1C)c1ccc(N2CCOCC2)cc1 ?
NF-kB expr up: 1.83; STAT3 inh: 4.3; STAT1 blocker: -51.2; APP 5'UTR act: 201.6*; STAT3 act: 98.6; STAT1 act: 145.7*

How did COc1cccc(/C=N/NC(=S)Nc2cccc(C(=O)O)c2)c1O do in these assays?
NF-kB expr up: 1.78; STAT3 inh: 66.1*; STAT1 blocker: 68.1*; APP 5'UTR act: -1.1; STAT3 act: 45.4; STAT1 act: 36.3

What do the screens show for `COc1ccc(OC)c(-c2csc(NC(=O)CSc3ccc([N+](=O)[O-])cc3)n2)c1`?
NF-kB expr up: 0.95; STAT3 inh: 17.8; STAT1 blocker: -5.2; APP 5'UTR act: 0.6; STAT3 act: 87.4; STAT1 act: 104.7

Results for Cc1ccc(C(=O)N2CCCC(C(=O)c3ccc(Oc4ccccc4)cc3)C2)cn1 (configuration not stated) ?
NF-kB expr up: 0.96; STAT3 inh: 16.8; STAT1 blocker: 11.9; APP 5'UTR act: 2.0; STAT3 act: 89.0; STAT1 act: 87.9

What do the screens show for `CN(C)c1nc(N)nc(-c2nc3ccccc3s2)n1`?
NF-kB expr up: 2.85; STAT3 inh: -95.4; STAT1 blocker: -37.8; APP 5'UTR act: 25.3; STAT3 act: 179.6*; STAT1 act: 134.9*

What do the screens show for `Cc1ccc(-c2csc(C(C#N)=C3CCCC3)n2)cc1`?
NF-kB expr up: 3.16; STAT3 inh: 12.1; STAT1 blocker: -27.1; APP 5'UTR act: 23.4; STAT3 act: 93.2; STAT1 act: 124.7

What do the screens show for `COc1ccc(/C=N/N=C(\N)c2nonc2N)cc1OC`?
NF-kB expr up: 2.03; STAT3 inh: 17.8; STAT1 blocker: -45.8; APP 5'UTR act: 51.5; STAT3 act: 88.0; STAT1 act: 141.1*

What do the screens show for `CCc1nnc(NC(=O)CSc2ccc(-c3nc4ccc(C)cc4[nH]3)cn2)s1`?
NF-kB expr up: 2.84; STAT3 inh: -0.2; STAT1 blocker: -16.1; APP 5'UTR act: 138.3*; STAT3 act: 99.7; STAT1 act: 114.7

How did O=C(c1ccc2c(c1)OCCO2)N1CCN(c2ccc([N+](=O)[O-])cc2)CC1 do in these assays?
NF-kB expr up: 1.21; STAT3 inh: 0.5; STAT1 blocker: 3.4; APP 5'UTR act: -15.4; STAT3 act: 100.9; STAT1 act: 95.8

How did Cc1cc(=O)oc2cc(NC(=O)C3CCCC3)ccc12 do in these assays?
NF-kB expr up: 1.31; STAT3 inh: 18.6; STAT1 blocker: -32.5; APP 5'UTR act: 18.4; STAT3 act: 88.3; STAT1 act: 126.6

How did Cc1cc(NC(=O)c2ccc(Cl)cc2)c(C)cc1O do in these assays?
NF-kB expr up: 1.32; STAT3 inh: 4.8; STAT1 blocker: -17.8; APP 5'UTR act: 21.4; STAT3 act: 102.1; STAT1 act: 115.3

What do the screens show for `CCCCNC(=O)C1CC(c2cccc([N+](=O)[O-])c2)=NO1` (configuration not stated)?
NF-kB expr up: 3.5*; STAT3 inh: -12.4; STAT1 blocker: -44.7; APP 5'UTR act: 50.2; STAT3 act: 118.1; STAT1 act: 140.3*

What do the screens show for `Cc1ccc(S(=O)(=O)Nc2ccccc2C(N)=O)cc1`?
NF-kB expr up: 1.03; STAT3 inh: -36.9; STAT1 blocker: -9.3; APP 5'UTR act: -2.8; STAT3 act: 134.4*; STAT1 act: 111.2

Results for O=[N+]([O-])c1ccc2nc(-c3ccccc3)oc2c1 ?
NF-kB expr up: 2.15; STAT3 inh: 14.6; STAT1 blocker: -53.6; APP 5'UTR act: 52.9; STAT3 act: 97.0; STAT1 act: 148.1*

How did Cc1ccc(-n2ncc3c(NCc4ccccn4)ncnc32)c(C)c1 do in these assays?
NF-kB expr up: 1.23; STAT3 inh: 29.9; STAT1 blocker: -0.1; APP 5'UTR act: 12.3; STAT3 act: 82.2; STAT1 act: 100.1

How did CC(C)CCN1CCN(CC#Cc2ccccc2)CC1CCO (configuration not stated) do in these assays?
NF-kB expr up: 1.17; STAT3 inh: -8.5; STAT1 blocker: -7.7; APP 5'UTR act: 13.3; STAT3 act: 108.0; STAT1 act: 106.1

How did COCCn1c(C)cc(C2=NNC(=Nc3ccccc3F)SC2)c1C do in these assays?
NF-kB expr up: 0.27; STAT3 inh: 94.2*; STAT1 blocker: 72.9*; APP 5'UTR act: -52.4; STAT3 act: 22.5; STAT1 act: 32.5

How did O=C(Nc1ccccc1Br)c1c(F)cccc1Cl do in these assays?
NF-kB expr up: 1.49; STAT3 inh: 9.0; STAT1 blocker: -4.5; APP 5'UTR act: -2.2; STAT3 act: 96.3; STAT1 act: 104.1
